# Source: PubChem
# Compounds with a hit are over-represented: about 12% of the library has one in this group of screens.
# Arbovirus inh – antivirals against arbovirus infection; inhibition, % at 10 µM; arbovirus infection cell-based antiviral screen; AID 1251; actives 0.37% (n = 200,000); in the data active = inhibition above about 30%
# Rad51 HR inh – blocks human Rad51 in homologous recombination. hRad51 DNA strand exchange, fluorescence dequenching. actives 0.085% (n = 200,000). Q06609. inhibition, % at 10 µM;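 active = inhibition above 40% at the single screening dose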;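 also: 0% = DMSO control wells and 100% = blanks with heterologous ssDNA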
# Target sequence (Q06609 whole entry, looked up): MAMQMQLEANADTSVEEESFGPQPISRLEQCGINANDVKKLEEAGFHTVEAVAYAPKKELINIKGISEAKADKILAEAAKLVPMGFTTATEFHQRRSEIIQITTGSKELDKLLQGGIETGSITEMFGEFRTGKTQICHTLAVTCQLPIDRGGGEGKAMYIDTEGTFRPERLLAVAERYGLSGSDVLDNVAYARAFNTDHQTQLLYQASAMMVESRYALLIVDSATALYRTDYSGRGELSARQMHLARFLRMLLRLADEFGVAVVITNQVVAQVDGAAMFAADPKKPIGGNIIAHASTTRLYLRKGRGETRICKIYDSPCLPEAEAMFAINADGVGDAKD
#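 Material: Human Rad51 nucleoprotein filaments preassembled on unlabelled ssDNA | Also added: Labelled 47-mer dsDNA for strand exchange | Dosing: Single dose, 10 µM final compound | Schedule: 30-min compound preincubation and 15-min exchange, both room temperature | Technique: Fluorescence dequenching at 485/520 nm | Measure: Percent inhibition relative to plate controls and blanks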
# Wee1 stabilizer – human Wee1 degradation inhibition, primary screen; reporter increase, % at 5 µM; HeLa Luc-Wee1K328M stability, luciferase luminescence; 100% = proteasome inhibitor MG132 effect; actives 1.2% (n = 220,000);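 active = activation above the mean of all tested compounds plus 3 SD, set per screening run, cut at about 8.8% in these data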;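 also: cells exposed to compound for 20 h before luminescence read; 0% = DMSO alone and 100% = MG132 at 30 µM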
# PKD1 kinase inh – inhibitors of human PKD1 kinase; Q15139; PKD1 kinase fluorescence polarization assay; inhibition, % (no concentration beside the values); actives 0.056% (n = 200,000); AID 797
# Lmaj promast – Leishmania major promastigote growth inhibition; inhibition, % at 10 µM; Leishmania major promastigotes, resazurin fluorescence viability; actives 9% (n = 200,000); AID 1063;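 also: promastigotes grown with compound for 44 hours at 28 °C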
# CHOP inhibitor – blocks CHOP induction under ER stress | actives 3.8% (n = 220,000) | inhibition, % at 10 µM | CHO-K1 CHOP-promoter luciferase, tunicamycin-induced, 15-18 h;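 active = compounds that reduced the stress-induced luciferase reporter signal by more than about 70% of percent inhibition, limit read from the data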;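 also: 0% = tunicamycin plus vehicle and 100% = wells without tunicamycin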
# Numbers without * were called inactive; . = no result given. Rule as the data show it, unless noted: active = inhibition above about 50%; inactive = the rest.
SMILES,Arbovirus inh,Rad51 HR inh,Wee1 stabilizer,PKD1 kinase inh,Lmaj promast,CHOP inhibitor
CCOc1ccc(C2NC(=O)NC(C)=C2[N+](=O)[O-])cc1OC (stereo not drawn),.,16,-3,.,.,11
Cc1cccc(OCc2nc(-c3ccccn3)n[nH]2)c1,-36,13,1,6,-6,13
COCCNC(=O)C(=O)N/N=C/c1ccccc1C(F)(F)F,2,-6,-2,-6,-5,19
Cc1ccc(OCc2nnc(SCC(=O)c3ccccc3)n2-c2ccccc2)cc1,9,-2,-2,4,100*,0
CCOC(=O)CC(NS(=O)(=O)Cc1ccccc1)c1ccc(C)cc1 (stereo not drawn),2,8,0,3,59*,10
O=c1oc2ccccc2nc1/C=C(O)/C=C/c1ccc(F)cc1,-15,-69,-1,-7,61*,9
Nc1ncnc(Nc2cc(Cl)cc(Cl)c2)c1[N+](=O)[O-],-4,2,2,-4,55*,11
COC(=O)c1c(NC(=O)CCCC(=O)O)sc(C)c1C,-1,1,-1,3,-8,6
CCOc1cc(/C=N/NC(=O)CN2CCCCC2)ccc1OCc1ccc(Cl)cc1,2,-5,1,-18,99*,23
NS(=O)(=O)c1ccc(N/N=C/c2ccc(C(=O)O)cc2)c([N+](=O)[O-])c1,.,22,0,.,.,25
Cc1ccccc1Nc1nc(NCc2ccco2)c2ccccc2n1,-25,-4,-1,-1,100*,19
Cc1cccc(CS(=O)(=O)Cc2ccc(C(=O)NCCCN3CCCC3)o2)c1,-5,4,5,-9,1,2
Cc1cc2cc(C(c3nnnn3Cc3ccco3)N3CCc4ccccc4C3)c(=O)[nH]c2cc1C (stereo not drawn),6,-21,3,0,91*,34
O=C(Nc1sc2c(c1C(=O)NCC1CCCO1)CCCC2)c1cccs1 (stereo not drawn),-4,-2,-1,-13,1,40
NS(=O)(=O)c1ccc(CNC(=O)/C=C/c2cccc([N+](=O)[O-])c2)cc1,.,10,0,.,.,4
Cc1ccc(OCC(=O)Nc2ccc(C)c(S(=O)(=O)N3CCCCCC3)c2)c([N+](=O)[O-])n1,-3,-13,4,-7,64*,65
Cc1cc2nc(SCC(=O)N(C)C)c3c(c2cc1C)CCCC3,-11,-5,-4,-8,93*,18
CC(C)(C)C(=O)O/N=C(\N)Cc1ccc(-c2csnn2)cc1,.,9,0,.,.,18
CC(NC(=O)CNC(=S)N(Cc1ccccc1)Cc1cccnc1)c1ccccc1 (stereo not drawn),3,4,7,7,65*,7
COc1ccc(/C=C2\N=C(SC)SC2=O)cc1OC,-2,7,0,-8,31,79*
COc1ccc(CCC(=O)Nc2cccc(S(=O)(=O)N(C)C)c2)cc1OC,8,-22,-4,4,-1,-13
CCOc1ccccc1NC(=O)Nc1cccc(NC(C)=O)c1,.,.,2,.,.,4
COc1ccc(OC)c(N(CC(=O)Nc2cccnc2)S(C)(=O)=O)c1,2,13,9.6*,4,-2,17
COc1cccc(-n2c(Cc3cc(=O)[nH]c(=O)[nH]3)nnc2SCc2cccnc2)c1,1,1,2,-3,-7,21
Cc1cc(OC(=O)c2cccs2)ccc1C(C)C,9,9,-1,4,-1,87*
O=C(c1ccc(S(=O)(=O)Cc2cc(F)ccc2F)c([N+](=O)[O-])c1)N1CCCC1,-21,2,-1,-2,18,-8
COc1ccc2cc3cc(C(=O)NCCc4ccc(OC)c(OC)c4)oc3nc2c1,2,.,0,-7,29,10
Cc1ccc(NC(=O)CSc2nnc(CNC(=O)c3cccs3)o2)cc1,5,-2,-1,-4,-8,4
Cc1ccc(C(=O)NCC(=O)OCC(=O)NC2CCS(=O)(=O)C2)cc1C (stereo not drawn),1,-5,2,2,52*,10
CCOC(=O)C1(Cc2ccccc2C(F)(F)F)CCN(C(=O)c2cc(C(C)=O)n[nH]2)CC1,4,-2,-4,1,6,16
